# Test results as given in PubChem BioAssay AID652278 (Broad Institute, 2013).
# Tested on: T. cruzi CAI/72 in J774, trypomastigote emergence, microscopy
# Assay: trypomastigote re-emergence after compound withdrawal – imaging, CAI/72 strain, J774 macrophages, dry powder, set 2, mechanism study, late-stage follow-up (AID 652278)
# Conditions: active compounds read high
# Procedure, shortened: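 Test system: J774 macrophages, 9000 rad-arrested, infected with T. cruzi CAI/72 | Detection: Daily microscopic scoring of emerging trypomastigotes | Evaluation: Slope, emergence day versus concentration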
row,Structure (SMILES),slope of emergence day vs concentration
1,CN(C)CC#Cc1cccc(-c2nc(C(=O)NCc3ccc4c(c3)OCO4)cc3c2[C@@H](CCO)N(S(=O)C(C)(C)C)C3)c1 (stereo partly specified),2.02
2,CC(C)N1C[C@@H](CN(C)Cc2ccc(Cl)cc2)Oc2c(NC(=O)c3ccncc3)cccc2C1=O,5
3,CN(C)CC#Cc1cccc(-c2nc(C(=O)N[C@@H]3CCN(Cc4ccccc4)C3)cc3c2[C@@H](CCO)N(S(=O)C(C)(C)C)C3)c1 (stereo partly specified),1.89
4,CC(C)N1C[C@@H](CN(C)Cc2ccc(Cl)cc2)Oc2c(NC(=O)c3ccncc3)cc(F)cc2C1=O,5
5,CC(C)N1C[C@@H](CN(C)CCc2ccc(Cl)cc2)Oc2c(NC(=O)c3ccncc3)cccc2C1=O,5
6,CN(C)C(=O)c1cccc(-c2ccc([C@H]3[C@H](CO)N4CCCCN(C(=O)C5CCC5)C[C@@H]34)cc2)c1,1.89
7,CC(C)N1C[C@@H](CN(C)CCc2ccc(Cl)c(Cl)c2)Oc2c(NC(=O)c3ccncc3)cccc2C1=O,5
8,CC(C)N1C[C@@H](CN(C)Cc2ccc(Oc3ccccc3)cc2)Oc2c(NC(=O)c3ccncc3)cccc2C1=O,5
9,CC(C)N1C[C@@H](CN(C)Cc2ccc(Cl)c(Cl)c2)Oc2c(NC(=O)c3ccncc3)cccc2C1=O,5
10,CC(C)N1C[C@@H](CN(C)Cc2ccc(Cl)cc2)Oc2c(C(=O)Nc3ccncc3)cccc2C1=O,5
11,CC(C)N1C[C@H](CN(C)Cc2ccc(Cl)cc2)Oc2c(NC(=O)c3ccncc3)cccc2C1=O,5
